pEC50, pKi: −log10 of the molar value.
Experiments:
[1] = molecular target: T1, Retinoic acid receptor beta (Homo sapiens, UniProt P10826); assay: Inhibition of [3H]ATRA binding to Retinoic acid receptor RAR beta
T1 sequence (P10826 whole entry): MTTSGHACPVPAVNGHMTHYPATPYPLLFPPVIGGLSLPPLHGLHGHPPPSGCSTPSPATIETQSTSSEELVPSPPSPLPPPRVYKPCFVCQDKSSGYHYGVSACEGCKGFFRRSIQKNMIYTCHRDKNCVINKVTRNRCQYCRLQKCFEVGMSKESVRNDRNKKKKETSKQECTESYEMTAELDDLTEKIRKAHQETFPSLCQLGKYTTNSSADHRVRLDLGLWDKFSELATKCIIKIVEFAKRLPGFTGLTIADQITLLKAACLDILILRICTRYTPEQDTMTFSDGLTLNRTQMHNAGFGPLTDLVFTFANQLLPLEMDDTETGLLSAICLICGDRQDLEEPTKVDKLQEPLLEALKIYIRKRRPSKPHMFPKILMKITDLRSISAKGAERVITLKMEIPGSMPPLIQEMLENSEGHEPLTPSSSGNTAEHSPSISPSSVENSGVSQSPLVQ
Outline: (§1)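 Receptors expressed recombinantly in a baculovirus system. Binding was measured by competition against 5 nM [3H]-all-trans-RA. Ki was calculated by the Cheng–Prusoff method.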

[2] = molecular target: T2, Retinoic acid receptor RXR-beta (Homo sapiens, UniProt P28702); assay: Inhibition of [3H]-Targretin binding to Retinoid X receptor RXR beta
T2 sequence (P28702 whole entry): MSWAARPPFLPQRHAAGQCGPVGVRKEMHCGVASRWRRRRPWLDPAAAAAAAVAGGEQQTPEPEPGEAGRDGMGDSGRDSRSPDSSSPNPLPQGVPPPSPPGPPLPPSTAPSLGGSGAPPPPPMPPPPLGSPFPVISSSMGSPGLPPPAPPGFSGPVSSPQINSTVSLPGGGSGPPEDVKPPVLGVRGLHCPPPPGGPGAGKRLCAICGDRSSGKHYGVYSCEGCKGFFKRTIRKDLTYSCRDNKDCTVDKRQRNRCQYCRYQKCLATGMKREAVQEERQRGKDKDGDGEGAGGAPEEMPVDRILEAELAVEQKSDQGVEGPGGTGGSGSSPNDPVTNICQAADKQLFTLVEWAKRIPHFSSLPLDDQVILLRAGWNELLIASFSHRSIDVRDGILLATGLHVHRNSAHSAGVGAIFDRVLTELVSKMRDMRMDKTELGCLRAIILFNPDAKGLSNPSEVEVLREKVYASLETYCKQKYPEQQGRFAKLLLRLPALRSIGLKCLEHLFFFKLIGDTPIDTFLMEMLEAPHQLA
Outline: (§2)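 Recombinant receptors were expressed in a baculovirus system. Test ligands competed with [3H]Targretin (LGD1069) for binding. Ki values were derived by the Cheng–Prusoff method.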

[3] = molecular target: T3, Retinoic acid receptor alpha (Homo sapiens, UniProt P10276); assay: Inhibition of [3H]ATRA binding to Retinoic acid receptor RAR alpha; outline: as §1
T3 sequence (P10276 whole entry): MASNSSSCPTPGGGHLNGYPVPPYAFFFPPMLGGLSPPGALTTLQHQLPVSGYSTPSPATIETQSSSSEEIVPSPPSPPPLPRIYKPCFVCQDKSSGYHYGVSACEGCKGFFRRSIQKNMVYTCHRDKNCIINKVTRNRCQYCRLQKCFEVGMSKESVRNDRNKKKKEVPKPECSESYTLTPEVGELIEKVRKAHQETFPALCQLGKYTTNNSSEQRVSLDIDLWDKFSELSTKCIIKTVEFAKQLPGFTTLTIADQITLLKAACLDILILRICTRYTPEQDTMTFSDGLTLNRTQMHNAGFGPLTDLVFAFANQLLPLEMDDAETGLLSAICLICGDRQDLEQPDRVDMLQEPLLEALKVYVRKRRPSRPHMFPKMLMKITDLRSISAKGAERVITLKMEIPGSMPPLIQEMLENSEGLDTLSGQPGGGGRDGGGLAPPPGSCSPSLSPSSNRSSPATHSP

[4] = molecular target: T4, Retinoic acid receptor gamma (Homo sapiens, UniProt P13631); assay: Inhibition of [3H]ATRA binding to Retinoic acid receptor RAR gamma; outline: as §1
T4 sequence (P13631 whole entry): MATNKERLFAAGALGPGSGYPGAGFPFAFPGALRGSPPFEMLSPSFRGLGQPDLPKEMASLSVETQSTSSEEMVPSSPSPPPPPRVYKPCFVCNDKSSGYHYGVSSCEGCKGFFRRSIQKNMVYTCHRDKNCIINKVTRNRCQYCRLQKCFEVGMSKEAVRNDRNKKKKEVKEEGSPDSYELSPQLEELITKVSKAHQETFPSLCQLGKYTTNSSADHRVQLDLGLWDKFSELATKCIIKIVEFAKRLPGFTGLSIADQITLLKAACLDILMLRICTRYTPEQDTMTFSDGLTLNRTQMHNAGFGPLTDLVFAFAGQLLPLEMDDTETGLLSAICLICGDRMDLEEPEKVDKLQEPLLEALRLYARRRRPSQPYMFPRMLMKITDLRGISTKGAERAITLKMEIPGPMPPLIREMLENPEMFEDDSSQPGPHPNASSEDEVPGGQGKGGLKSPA

[5] = molecular target: T4, Retinoic acid receptor gamma; assay: Transcriptional activation of Retinoic acid receptor RAR gamma
Outline: (§3)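 CV-1 cells were transiently cotransfected with the receptor expression vector, a ΔMTV-TREp-Luc reporter and an RSV-β-Gal internal control, then incubated with compound (log dilutions, 1 x 10^-12 to 1 x 10^-5 M). Luciferase was normalized by β-galactosidase. Response is % of the all-trans-RA maximum, giving EC50. Three experiments, triplicates at each concentration.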

[6] = molecular target: T2, Retinoic acid receptor RXR-beta; assay: Transcriptional activation of Retinoid X receptor RXR beta
Outline: (§4)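 In transiently cotransfected CV-1 cells, the receptor vector was paired with a reporter (RXRβ: CPRE-tk-Luc; RXRγ: CRBPII-tk-Luc) plus an RSV-β-Gal internal control. Compound was tested at 1 x 10^-12 to 1 x 10^-5 M in log dilutions. Luciferase was corrected by β-galactosidase and expressed as % of the 9-cis-RA maximum to give EC50. Three experiments, triplicate points.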

[7] = molecular target: T5, Retinoic acid receptor RXR-alpha (Homo sapiens, UniProt P19793); assay: Inhibition of [3H]targretin binding to Retinoid X receptor RXR alpha
T5 sequence (P19793 whole entry): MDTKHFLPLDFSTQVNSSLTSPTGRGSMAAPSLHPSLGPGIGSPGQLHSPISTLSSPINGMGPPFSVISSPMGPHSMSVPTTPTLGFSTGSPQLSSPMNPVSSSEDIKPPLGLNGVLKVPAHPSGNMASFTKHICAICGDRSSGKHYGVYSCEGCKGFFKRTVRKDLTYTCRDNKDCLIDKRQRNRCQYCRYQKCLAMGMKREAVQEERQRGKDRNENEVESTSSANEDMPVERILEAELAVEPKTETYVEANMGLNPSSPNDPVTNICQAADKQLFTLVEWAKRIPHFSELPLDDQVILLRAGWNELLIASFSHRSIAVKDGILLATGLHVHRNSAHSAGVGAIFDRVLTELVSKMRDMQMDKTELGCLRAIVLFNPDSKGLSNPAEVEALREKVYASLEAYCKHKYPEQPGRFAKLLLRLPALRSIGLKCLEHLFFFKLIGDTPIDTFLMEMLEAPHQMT

[8] = molecular target: T6, Retinoic acid receptor RXR-gamma (Homo sapiens, UniProt P48443); assay: Transcriptional activation of Retinoid X receptor RXR gamma; outline: as §4
T6 sequence (P48443 whole entry): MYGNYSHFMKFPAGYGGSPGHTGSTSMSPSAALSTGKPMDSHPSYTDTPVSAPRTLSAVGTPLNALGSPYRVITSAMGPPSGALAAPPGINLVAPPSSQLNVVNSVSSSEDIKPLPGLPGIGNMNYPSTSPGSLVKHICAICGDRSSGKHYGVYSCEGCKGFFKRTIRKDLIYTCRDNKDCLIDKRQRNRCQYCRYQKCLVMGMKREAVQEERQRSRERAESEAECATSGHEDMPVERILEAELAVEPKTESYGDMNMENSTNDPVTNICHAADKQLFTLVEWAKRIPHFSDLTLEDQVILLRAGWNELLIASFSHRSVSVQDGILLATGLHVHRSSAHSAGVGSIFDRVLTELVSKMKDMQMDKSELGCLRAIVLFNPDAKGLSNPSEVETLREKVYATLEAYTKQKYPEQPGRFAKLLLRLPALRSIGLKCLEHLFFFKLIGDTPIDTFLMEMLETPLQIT

[9] = molecular target: T5, Retinoic acid receptor RXR-alpha; assay: Transcriptional ativation of Retinoid X receptor RXR alpha
[10] = molecular target: T6, Retinoic acid receptor RXR-gamma; assay: Inhibition of [3H]targretin binding to Retinoid X receptor RXR gamma; outline: as §2
[11] = molecular target: T1, Retinoic acid receptor beta; assay: Transcriptional activation of Retinoic acid receptor RAR beta; outline: as §3
[12] = molecular target: T3, Retinoic acid receptor alpha; assay: Transcriptional activation of Retinoic acid receptor RAR alpha; outline: as §3

pKi [1] | pKi [2] | pKi [3] | pKi [4] | pEC50 [5] | pEC50 [6] | pKi [7] | pEC50 [8] | pEC50 [9] | pKi [10] | pEC50 [11] | pEC50 [12] | SMILES
5.59 | 8.05 | 5.75 | 5.22 | 6.72 | – | – | – | – | – | – | – | CCCOc1cc2c(cc1\C(C)=C/C=C/C(C)=C/C(=O)O)C(C)(C)CCC2(C)C
5.51 | 7.92 | 5.59 | 5.38 | 6.92 | 8.05 | 8.40 | 8.15 | 8.10 | 7.77 | 7.51 | – | CCOc1cc2c(cc1\C(C)=C/C=C/C(C)=C/C(=O)O)C(C)(C)CCC2(C)C
6.40 | 8.70 | 6.51 | 6.36 | 7.77 | 8.10 | 8.70 | 8.05 | 8.30 | 8.40 | 8.10 | 7.40 | COc1cc2c(cc1\C(C)=C/C=C/C(C)=C/C(=O)O)C(C)(C)CCC2(C)C

Source: ChEMBL document CHEMBL1129272, “Identification of the first retinoid X, receptor homodimer antagonist” (J Med Chem, 1996)
